Key:
Adenosine receptor A2a [1] = target: T1, Adenosine receptor A2a (Homo sapiens, UniProt P29274); assay: Displacement of [3H]2-[p-(2-carboxyethyl)phenyl-ethylamino]-5'-N-ethylcarboxamidoadenosine from human adenosine A2a receptor expressed in HEK293 cells; assay type: cell-based
Target sequence in this assay (P29274 whole entry): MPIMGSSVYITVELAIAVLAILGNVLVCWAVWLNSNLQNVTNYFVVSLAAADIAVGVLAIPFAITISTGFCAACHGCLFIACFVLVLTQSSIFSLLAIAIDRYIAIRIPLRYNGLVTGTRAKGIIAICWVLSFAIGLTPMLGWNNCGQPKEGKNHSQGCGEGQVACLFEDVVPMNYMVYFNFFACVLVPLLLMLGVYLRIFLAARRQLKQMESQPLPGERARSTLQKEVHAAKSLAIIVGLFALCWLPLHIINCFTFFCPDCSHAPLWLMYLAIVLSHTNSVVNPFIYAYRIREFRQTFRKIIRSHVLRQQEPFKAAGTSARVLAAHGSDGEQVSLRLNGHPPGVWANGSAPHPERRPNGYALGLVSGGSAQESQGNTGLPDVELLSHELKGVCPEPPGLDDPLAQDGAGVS

Adenosine receptor A1 = target: T2, Adenosine receptor A1 (Homo sapiens, UniProt P30542); assay: Displacement of [3H]R-PIA from human adenosine A1 receptor expressed in CHO cells; assay type: cell-based
T2 sequence (P30542 whole entry): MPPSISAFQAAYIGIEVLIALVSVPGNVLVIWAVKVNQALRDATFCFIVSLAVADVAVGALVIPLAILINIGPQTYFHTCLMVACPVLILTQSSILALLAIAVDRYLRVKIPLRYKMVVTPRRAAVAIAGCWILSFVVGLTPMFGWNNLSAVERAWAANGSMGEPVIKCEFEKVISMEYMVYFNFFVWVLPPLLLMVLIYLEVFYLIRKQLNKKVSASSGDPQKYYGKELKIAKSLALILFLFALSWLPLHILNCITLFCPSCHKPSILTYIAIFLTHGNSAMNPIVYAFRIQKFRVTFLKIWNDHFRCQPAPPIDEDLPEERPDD

Adenosine receptor A3 = target: T3, Adenosine receptor A3 (Homo sapiens, UniProt P0DMS8); assay: Displacement of [125I]I-AB-MECA from human adenosine A3 receptor expressed in CHO cells; assay type: cell-based
T3 sequence (P0DMS8 whole entry): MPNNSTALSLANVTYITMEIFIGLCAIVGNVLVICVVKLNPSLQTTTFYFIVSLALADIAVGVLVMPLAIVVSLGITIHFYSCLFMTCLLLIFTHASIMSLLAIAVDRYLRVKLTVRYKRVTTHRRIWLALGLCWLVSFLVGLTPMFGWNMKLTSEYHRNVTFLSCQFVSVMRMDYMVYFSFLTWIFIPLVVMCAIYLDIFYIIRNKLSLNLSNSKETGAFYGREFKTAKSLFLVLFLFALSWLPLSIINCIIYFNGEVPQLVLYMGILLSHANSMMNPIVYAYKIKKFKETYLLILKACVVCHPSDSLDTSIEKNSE

[2] = target: T4, Adenosine receptor A1 (Homo sapiens) (UniProt P30542); assay: Displacement of [3H]R-PIA from human adenosine A1 receptor expressed in CHO cells at 10 uM; assay type: cell-based
T4 sequence (whole entry): T2 sequence (P30542 whole entry)
Summary of the method: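 Single-point test at 10 μM on membranes of CHO cells stably expressing human A1 receptor, read as percent inhibition of [3H]R-PIA agonist binding. Nonspecific binding was defined with 10 μM NECA.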

Adenosine receptor A2a [3] = target: T1, Adenosine receptor A2a; assay: Displacement of [3H]4-[2-[7-amino-2-(2-furyl)-1,2,4-triazolo[1,5-a][1,3,5]triazin-5-yl-amino]ethylphenol from human adenosine A2a receptor expressed in HEK293 cells assessed as radioligand binding at 1 uM preincubated for 30 mins; assay type: cell-based
Summary of the method: (§1)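 Membranes of HEK293 cells stably expressing human A2A receptor were preincubated with compound (1 μM, 30 min). Membranes were then washed by repeated centrifugation cycles. Residual specific binding was measured with agonist [3H]CGS21680 (10 nM) or antagonist [3H]7 (1.0 nM) and expressed as percent binding remaining.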
Target sequence in this assay (P29274 whole entry): as the sequence (P29274 whole entry) above

Adenosine receptor A2a [4] = target: T1, Adenosine receptor A2a; assay: Agonist activity at human adenosine A2a receptor expressed in CHO cells assessed as stimulation of cAMP formation after 24 hrs; assay type: functional, cell-based
Target sequence in this assay (P29274 whole entry): as the sequence (P29274 whole entry) above

Homo sapiens [5] = species: Homo sapiens; assay: Selectivity ratio of Ki for human adenosine A3 receptor to Ki for human adenosine A2A receptor
Adenosine receptor A2a [6] = target: T1, Adenosine receptor A2a; assay: Displacement of [3H]4-[2-[7-amino-2-(2-furyl)-1,2,4-triazolo[1,5-a][1,3,5]triazin-5-yl-amino]ethylphenol from human adenosine A2a receptor K153A mutant expressed in COS-7 cells assessed as radioligand Bmax per mg of protein compound preincubated for 30 mins
Target sequence in this assay (P29274 whole entry, looked up): as the sequence (P29274 whole entry) above

Homo sapiens [7] = species: Homo sapiens; assay: Selectivity ratio of Ki for human adenosine A1 receptor to Ki for human adenosine A2A receptor
Adenosine receptor A2a [8] = target: T1, Adenosine receptor A2a; assay: Displacement of [3H]4-[2-[7-amino-2-(2-furyl)-1,2,4-triazolo[1,5-a][1,3,5]triazin-5-yl-amino]ethylphenol from wild type human adenosine A2a receptor expressed in COS-7 cells assessed as radioligand Kd compound preincubated for 30 mins
Target sequence in this assay (P29274 whole entry): as the sequence (P29274 whole entry) above

Adenosine receptor A2a [9] = target: T1, Adenosine receptor A2a; assay: Displacement of [3H]4-[2-[7-amino-2-(2-furyl)-1,2,4-triazolo[1,5-a][1,3,5]triazin-5-yl-amino]ethylphenol from human adenosine A2a receptor K150A mutant expressed in COS-7 cells assessed as radioligand Bmax per mg of protein compound preincubated for 30 mins
Target sequence in this assay (P29274 whole entry, looked up): as the sequence (P29274 whole entry) above

Adenosine receptor A2a [10] = target: T1, Adenosine receptor A2a; assay: Displacement of [3H]2-[p-(2-carboxyethyl)phenyl-ethylamino]-5'-N-ethylcarboxamidoadenosine from human adenosine A2a receptor expressed in HEK293 cells assessed as radioligand binding at 1 uM preincubated for 30 mins; assay type: cell-based; summary of the method: as §1
Target sequence in this assay (P29274 whole entry): as the sequence (P29274 whole entry) above

Row | Ki (Adenosine receptor A2a [1]) [nM] | Ki (Adenosine receptor A1) [nM] | Ki (Adenosine receptor A3) [nM] | inhibition [2] [%] | Activity (Adenosine receptor A2a [3]) [%] | EC50 (Adenosine receptor A2a [4]) [nM] | Ratio Ki (Homo sapiens [5]) | Bmax (Adenosine receptor A2a [6]) [pmol] | Ratio Ki (Homo sapiens [7]) | Kd (Adenosine receptor A2a [8]) [nM] | Bmax (Adenosine receptor A2a [9]) [pmol] | Activity (Adenosine receptor A2a [10]) [%] | SMILES
1 | 267 | 1890 | 171 | – | – | – | – | – | – | – | – | – | CCNC(=O)[C@H]1O[C@@H](n2cnc3c(N)nc(NCCc4ccc(CCC(=O)Nc5ccc(O)c([N+](=O)[O-])c5)cc4)nc32)[C@H](O)[C@@H]1O
2 | 4360 | – | 1810 | 30 | – | – | – | – | – | – | – | – | CCNC(=O)[C@H]1O[C@@H](n2cnc3c(N)nc(NCCc4ccc(CCC(=O)Nc5ccc(OC(=O)CCCCN=[N+]=[N-])c([N+](=O)[O-])c5)cc4)nc32)[C@H](O)[C@@H]1O
3 | 23 | 500 | 207 | – | 11 | 2.12 | 9 | 1.65 | 22 | 2.24 | 0.2 | 19 | CCNC(=O)[C@H]1O[C@@H](n2cnc3c(N)nc(NCCc4ccc(CCC(=O)Nc5ccc(OC(C)=O)c([N+](=O)[O-])c5)cc4)nc32)[C@H](O)[C@@H]1O
4 | 3280 | – | 1960 | 37 | – | – | – | – | – | – | – | – | CCNC(=O)[C@H]1O[C@@H](n2cnc3c(N)nc(NCCc4ccc(CCC(=O)Nc5ccc(OC(=O)CCCC[C@@H]6SC[C@@H]7NC(=O)N[C@@H]76)c([N+](=O)[O-])c5)cc4)nc32)[C@H](O)[C@@H]1O
